Here are results for two substances from publication PMC11268778 (International Journal of Nanomedicine, 2024).

Series [1] can be described thus: In vitro release from PLGA-NPs. The following applies: 1 mg NPs in 1.5 mL PBS pH 7.2, 37 °C, FITC fluorescence, triplicate. The series is classed as physicochemical.
The next series can be described thus: Encapsulation. The series is classed as physicochemical. The following applies: estimated from FITC signals of supernatants of broken minus un-broken NPs. Put shortly:
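PLGA (5 mg/mL in acetonitrile) containing FITC-labelled peptide was injected at 2 mL/min into 0.1% PVA and stirred 48 h. Particles were washed three times (15,000 rpm, 10 min) and freeze-dried. 1 mg NPs was disrupted in 50% DMSO/0.5% SDS/0.1 M NaOH for 1 h. FITC was read at 488/520 nm against a free-peptide calibration line. Surface-adsorbed fraction = broken minus unbroken supernatant signal. Triplicate.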

As to “βAla-G-βAla-QL-PEG-AAFAARAV [Ctrl PEG-Val]”, in series [1], the “peptide released from PLGA-NPs at 0.5 h” value worked out at 100%.

βAla-G-βAla-QL-PEG-AAFAARA [Ctrl PEG]: the “peptide adsorbed on the external surface of NPs” value in “Encapsulation” is ~ 63%.
